Test results: ChEMBL document CHEMBL1132108, “Design, synthesis, and activity of a series of pyrrolidine-3-carboxylic acid-based, highly specific, orally active ET(B) antagonists containing a diphenylmethylamine acetamide side chain” (J Med Chem, 1999)

Experiments:
[1] = Total drug exposure (5 mg/kg) when administered intravenously; type: ADME, organism-based; conditions: in vivo, iv
Summary of the method: (§1)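 Rats dosed at 5 mg/kg by intravenous injection and by oral gavage. Time course of plasma drug levels compared between the two routes to give half-life and AUC0-∞. Oral bioavailability F is calculated from the two routes.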

[2] = Total drug exposure (5 mg/kg) when administered orally; type: ADME, organism-based; conditions: in vivo, po; summary of the method: as §1
[3] = Oral bioavailability; type: ADME, organism-based; conditions: eutheria, in vivo; summary of the method: as §1
[4] = Half life (5 mg/kg) when administered intravenously; type: ADME, organism-based; conditions: in vivo, iv; summary of the method: as §1
[5] = Half life (5 mg/kg) when administered orally; type: ADME, organism-based; conditions: in vivo, po; summary of the method: as §1
[6] = molecular target: T1, Endothelin receptor type B (Homo sapiens, UniProt P24530); test: Binding ability determined by the displacement of [125 I]ET-3 from the human Endothelin B receptor
T1 sequence (P24530 whole entry): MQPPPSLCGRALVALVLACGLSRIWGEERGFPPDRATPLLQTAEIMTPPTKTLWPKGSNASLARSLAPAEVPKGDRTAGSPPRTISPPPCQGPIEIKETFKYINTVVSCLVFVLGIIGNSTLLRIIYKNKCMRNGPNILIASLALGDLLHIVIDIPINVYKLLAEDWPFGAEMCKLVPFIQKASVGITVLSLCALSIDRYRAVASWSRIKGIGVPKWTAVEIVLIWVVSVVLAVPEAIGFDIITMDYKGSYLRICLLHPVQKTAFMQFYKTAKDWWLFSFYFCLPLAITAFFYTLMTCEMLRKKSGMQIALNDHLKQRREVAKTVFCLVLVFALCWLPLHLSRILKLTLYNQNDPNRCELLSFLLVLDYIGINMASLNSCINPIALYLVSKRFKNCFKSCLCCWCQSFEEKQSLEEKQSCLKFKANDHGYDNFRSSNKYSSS

Endothelin-1 receptor = molecular target: T2, Endothelin-1 receptor (Homo sapiens, UniProt P25101); test: Binding ability determined by the displacement of [125I]ET1 from the human endothelin A receptor
T2 sequence (P25101 whole entry): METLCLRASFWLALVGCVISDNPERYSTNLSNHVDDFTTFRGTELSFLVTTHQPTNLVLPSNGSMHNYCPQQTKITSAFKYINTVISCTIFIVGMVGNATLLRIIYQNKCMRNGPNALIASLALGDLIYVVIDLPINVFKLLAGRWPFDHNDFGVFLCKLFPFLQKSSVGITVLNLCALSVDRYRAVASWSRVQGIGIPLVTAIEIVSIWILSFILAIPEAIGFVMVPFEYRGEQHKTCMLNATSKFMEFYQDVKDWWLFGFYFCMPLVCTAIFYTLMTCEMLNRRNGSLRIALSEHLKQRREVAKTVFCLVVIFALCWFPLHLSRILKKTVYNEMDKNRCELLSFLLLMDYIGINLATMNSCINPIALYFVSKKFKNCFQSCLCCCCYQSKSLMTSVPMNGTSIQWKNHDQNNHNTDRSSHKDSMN

[7] = molecular target: Endothelin receptor, ET-A/ET-B (Homo sapiens) (UniProt P24530+P25101); test: Ratio of binding affinity towards human endothelin receptor type A to human endothelin receptor type B (hETA to hETB); type: protein assay

Row | SMILES | AUC [1] [ng·h/mL] | AUC [2] [ng·h/mL] | bioavailability [3] [%] | half-life [4] [h] | half-life [5] [h] | IC50 [6] [nM] | IC50 (Endothelin-1 receptor) [nM] | Ratio [7]
1 | COCCOc1ccc([C@H]2[C@H](C(=O)O)[C@@H](c3ccc4c(c3)OCO4)CN2CC(=O)NC(c2ccccc2C)c2ccccc2C)cc1.O=C(O)C(F)(F)F (stereo in doubt; form 2) | 2500 | 200 | 8 | 2.9 | 0.55 | 1.7 | 27000 | –
2 | CCc1ccccc1C(NC(=O)CN1C[C@H](c2ccc3c(c2)OCO3)[C@@H](C(=O)O)[C@@H]1c1ccc(OC)cc1)c1ccccc1CC | – | – | – | – | – | 6.6 | 100 | 15.2
3 | COc1ccc([C@H]2[C@H](C(=O)O)[C@@H](c3ccc4c(c3)OCO4)CN2CC(=O)NC(c2ccccc2)c2cc(C)ccc2C)cc1 (stereo partly specified) | – | – | – | – | – | 31 | 122 | 3.94
4 | Cc1ccccc1C(NC(=O)CN1C[C@H](c2ccc3c(c2)OCO3)[C@@H](C(=O)O)[C@@H]1c1ccc(OCCOC(C)C)cc1)c1ccccc1C (stereo in doubt; form 2) [listing 1 of 2 here] | – | – | – | – | – | – | – | 23400
5 | COc1ccc([C@H]2[C@H](C(=O)O)[C@@H](c3ccc4c(c3)OCO4)CN2CC(=O)NC(C)c2ccccc2C)cc1 (stereo partly specified) | – | – | – | – | – | 18 | 16 | 0.89
6 | COc1ccc([C@H]2[C@H](C(=O)O)[C@@H](c3ccc4c(c3)OCO4)CN2CC(=O)NC(CC(C)C)c2ccccc2)cc1 (stereo partly specified) | – | – | – | – | – | 3.4 | 13.6 | 4
7 | COCCOc1ccc([C@H]2[C@H](C(=O)O)[C@@H](c3ccc4c(c3)OCO4)CN2CC(=O)NC(c2ccccc2C)c2ccccc2C)cc1 (stereo in doubt; form 1) [listing 1 of 2 here] | – | – | – | – | – | – | – | 12100
8 | COc1ccc([C@H]2[C@H](C(=O)O)[C@@H](c3ccc4c(c3)OCO4)CN2CC(=O)NC(c2ccccc2)C(C)C)cc1 (stereo partly specified) | – | – | – | – | – | 2.1 | 0.7 | 0.33
9 | COc1ccc([C@H]2[C@H](C(=O)O)[C@@H](c3ccc4c(c3)OCO4)CN2CC(=O)NC(c2ccccc2C)c2ccccc2C)cc1 | – | – | – | – | – | 1.1 | 161 | 146
10 | COc1ccc([C@H]2[C@H](C(=O)O)[C@@H](c3ccc4c(c3)OCO4)CN2CC(=O)NC(c2ccccc2)(c2ccccc2)c2ccccc2)cc1 | – | – | – | – | – | 744 | 432 | 0.58
11 | CCC(NC(=O)CN1C[C@H](c2ccc3c(c2)OCO3)[C@@H](C(=O)O)[C@@H]1c1ccc(OC)cc1)c1ccccc1 (stereo partly specified) | – | – | – | – | – | 2.6 | 1 | 0.38
12 | CCCC(NC(=O)CN1C[C@H](c2ccc3c(c2)OCO3)[C@@H](C(=O)O)[C@@H]1c1ccc(OC)cc1)c1ccccc1 (stereo partly specified) | – | – | – | – | – | 7.3 | 3.7 | 0.51
13 | Cc1ccccc1C(NC(=O)CN1C[C@H](c2ccc3c(c2)OCO3)[C@@H](C(=O)O)[C@@H]1c1ccc(OCCOC(C)C)cc1)c1ccccc1C.O=C(O)C(F)(F)F (stereo in doubt; form 1) | 3030 | 730 | 24 | 1.8 | 4.8 | 1.9 | 51700 | –
14 | COc1ccc([C@H]2[C@H](C(=O)O)[C@@H](c3ccc4c(c3)OCO4)CN2CC(=O)NC2c3ccccc3-c3ccccc32)cc1 | – | – | – | – | – | 600 | 1230 | 2.05
15 | CCc1ccccc1C(NC(=O)CN1C[C@H](c2ccc3c(c2)OCO3)[C@@H](C(=O)O)[C@@H]1c1ccc(OC)cc1)c1ccccc1C (stereo partly specified) | – | – | – | – | – | 6.1 | 749 | 123
16 | COc1ccc([C@H]2[C@H](C(=O)O)[C@@H](c3ccc4c(c3)OCO4)CN2CC(=O)NCC(c2ccccc2)c2ccccc2)cc1 | – | – | – | – | – | 108 | 199 | 1.84

Row | SMILES | AUC [1] [ng·h/mL] | AUC [2] [ng·h/mL] | bioavailability [3] [%] | half-life [4] [h] | half-life [5] [h] | IC50 [6] [nM] | IC50 (Endothelin-1 receptor) [nM] | Ratio [7]
17 | COc1ccc([C@H]2[C@H](C(=O)O)[C@@H](c3ccc4c(c3)OCO4)CN2CC(=O)NC(c2ccccc2)C(C)(C)C)cc1 (stereo partly specified) | – | – | – | – | – | 0.94 | 8.8 | 9.36
18 | CCCCC(NC(=O)CN1C[C@H](c2ccc3c(c2)OCO3)[C@@H](C(=O)O)[C@@H]1c1ccc(OC)cc1)c1ccccc1 (stereo partly specified) | – | – | – | – | – | 5 | 1.6 | 0.32
19 | CCc1ccccc1C(NC(=O)CN1C[C@H](c2ccc3c(c2)OCO3)[C@@H](C(=O)O)[C@@H]1c1ccc(OCCOC(C)C)cc1)c1ccccc1C (stereo partly specified) | – | – | – | – | – | 3.3 | 14300 | 4320
20 | COc1ccc([C@H]2[C@H](C(=O)O)[C@@H](c3ccc4c(c3)OCO4)CN2CC(=O)NC(C)c2ccccc2)cc1 (stereo partly specified) | – | – | – | – | – | 20 | 5.5 | 0.28
21 | COCCOc1ccc([C@H]2[C@H](C(=O)O)[C@@H](c3ccc4c(c3)OCO4)CN2CC(=O)NC(c2ccccc2C)c2ccccc2C)cc1 (stereo in doubt; form 2) | – | – | – | – | – | – | – | 16000
22 | COc1ccc([C@H]2[C@H](C(=O)O)[C@@H](c3ccc4c(c3)OCO4)CN2CC(=O)NC(c2ccccc2)c2ccccc2C)cc1 (stereo partly specified) | – | – | – | – | – | 3.4 | 63.5 | 18.7
23 | COc1ccc([C@H]2[C@H](C(=O)O)[C@@H](c3ccc4c(c3)OCO4)CN2CC(=O)NC(Cc2ccccc2)c2ccccc2)cc1 (stereo partly specified) | – | – | – | – | – | 47 | 3.9 | 0.08
24 | COCCOc1ccc([C@H]2[C@H](C(=O)O)[C@@H](c3ccc4c(c3)OCO4)CN2CC(=O)NC(c2ccccc2)C(C)(C)C)cc1 (stereo partly specified) | – | – | – | – | – | 2.2 | 488 | 222
25 | COc1ccc([C@H]2[C@H](C(=O)O)[C@@H](c3ccc4c(c3)OCO4)CN2CC(=O)NC(c2ccccc2)c2ccccc2)cc1 | – | – | – | – | – | 8.1 | 45.9 | 5.67
26 | CCC(CC)C(NC(=O)CN1C[C@H](c2ccc3c(c2)OCO3)[C@@H](C(=O)O)[C@@H]1c1ccc(OC)cc1)c1ccccc1 (stereo partly specified) | – | – | – | – | – | 1.1 | 2.5 | 2.27
27 | Cc1ccccc1C(NC(=O)CN1C[C@H](c2ccc3c(c2)OCO3)[C@@H](C(=O)O)[C@@H]1c1ccc(OCCOC(C)C)cc1)c1ccccc1C (stereo in doubt; form 2) [listing 2 of 2 here] | – | – | – | – | – | 3.3 | 77400 | –
28 | Cc1ccccc1C(NC(=O)CN1C[C@H](c2ccc3c(c2)OCO3)[C@@H](C(=O)O)[C@@H]1c1ccc(OCCOC(C)C)cc1)c1ccccc1C (stereo in doubt; form 1) | – | – | – | – | – | – | – | 27200
29 | CC(C)OCCOc1ccc([C@H]2[C@H](C(=O)O)[C@@H](c3ccc4c(c3)OCO4)CN2CC(=O)NC(c2ccccc2)C(C)(C)C)cc1 (stereo partly specified) | – | – | – | – | – | 0.71 | 322 | 454
30 | COCCOc1ccc([C@H]2[C@H](C(=O)O)[C@@H](c3ccc4c(c3)OCO4)CN2CC(=O)NC(c2ccccc2C)c2ccccc2C)cc1 (stereo in doubt; form 1) [listing 2 of 2 here] | – | – | – | – | – | 1.7 | 20600 | –
31 | COc1ccc([C@H]2[C@H](C(=O)O)[C@@H](c3ccc4c(c3)OCO4)CN2CC(=O)NC(CC(C)(C)C)c2ccccc2)cc1 (stereo partly specified) | – | – | – | – | – | 5 | 131 | 26.2
